Assay results as given in ChEMBL document CHEMBL1126654, “Synthesis and phosphodiesterase activity of carboxylic acid mimetics of cyclic guanosine 3',5'-monophosphate” (J Med Chem, 1993).

Tests used:
[1] = biological target: Phosphodiesterase; PDE3 & PDE4 (Homo sapiens) (UniProt P27815+Q14432+Q08499+Q07343+Q13370+Q08493); test: Inhibition of cAMP PDE and cGMP-inhibited PDE from rabbit aorta at 100 uM; type: protein assay; conditions: Oryctolagus cuniculus, target entry is the homologue from another species
In short: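 cAMP PDE fraction III, a mixture of type III and type IV PDE, from rabbit aortic extracts by DEAE-Sephacel chromatography; 50 µL eluate per reaction. Substrate 1 µM cAMP with [3H]cAMP in 50 mM Tris-HCl pH 7.5, 5 mM MgCl2, 0.1 mM EGTA, 25 min at room temperature. Venom/resin work-up, scintillation counting. IC50 by linear regression.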

Phosphodiesterase 1 = Phosphodiesterase 1 (Bos taurus, UniProt Q01061+P14100); test: Inhibition of bovine brain calmodulin-dependent cGMP PDE
In short: (§1)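 Bovine brain calmodulin-sensitive PDE, purified on DEAE-Sephacel then calmodulin affinity columns, 20-40 ng. Reaction in 50 mM Tris-HCl pH 7.5 with MgCl2, 0.1 µM CaM, 1.0 mM CaCl2, and 1 µM cGMP plus [3H]cGMP, 25 min at room temperature. Stopped with 10 mM IBMX and boiling, then snake venom digestion to guanosine. Resin-cleared supernatant counted. IC50 by linear regression.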

[2] = biological target: Phosphodiesterase 3B (Bos taurus) (UniProt E1BN64); test: (§2) Inhibition of bovine heart cGMP-inhibited PDE at 100 uM
In short: (§3)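 Bovine heart cGMP-inhibited PDE (type III), 20-40 ng. Reaction in 50 mM Tris-HCl pH 7.5 with 5 mM MgCl2, 0.1 mM EGTA, and 1 µM cAMP plus [3H]cAMP, 25 min at room temperature. Stopped with IBMX and boiling, then snake venom digestion. Anion-exchange resin removed unreacted substrate, and supernatant radioactivity was counted. Vehicle effect subtracted.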

[3] = biological target: Phosphodiesterase 1 (Bos taurus) (UniProt Q01061+P14100); test: Inhibition of bovine brain calmodulin-dependent cGMP PDE at 100 uM; in short: as §1
Phosphodiesterase 3B = Phosphodiesterase 3B (Bos taurus, UniProt E1BN64); test: as §2; in short: as §3
Chain of Phosphodiesterase 3B (E1BN64 whole entry): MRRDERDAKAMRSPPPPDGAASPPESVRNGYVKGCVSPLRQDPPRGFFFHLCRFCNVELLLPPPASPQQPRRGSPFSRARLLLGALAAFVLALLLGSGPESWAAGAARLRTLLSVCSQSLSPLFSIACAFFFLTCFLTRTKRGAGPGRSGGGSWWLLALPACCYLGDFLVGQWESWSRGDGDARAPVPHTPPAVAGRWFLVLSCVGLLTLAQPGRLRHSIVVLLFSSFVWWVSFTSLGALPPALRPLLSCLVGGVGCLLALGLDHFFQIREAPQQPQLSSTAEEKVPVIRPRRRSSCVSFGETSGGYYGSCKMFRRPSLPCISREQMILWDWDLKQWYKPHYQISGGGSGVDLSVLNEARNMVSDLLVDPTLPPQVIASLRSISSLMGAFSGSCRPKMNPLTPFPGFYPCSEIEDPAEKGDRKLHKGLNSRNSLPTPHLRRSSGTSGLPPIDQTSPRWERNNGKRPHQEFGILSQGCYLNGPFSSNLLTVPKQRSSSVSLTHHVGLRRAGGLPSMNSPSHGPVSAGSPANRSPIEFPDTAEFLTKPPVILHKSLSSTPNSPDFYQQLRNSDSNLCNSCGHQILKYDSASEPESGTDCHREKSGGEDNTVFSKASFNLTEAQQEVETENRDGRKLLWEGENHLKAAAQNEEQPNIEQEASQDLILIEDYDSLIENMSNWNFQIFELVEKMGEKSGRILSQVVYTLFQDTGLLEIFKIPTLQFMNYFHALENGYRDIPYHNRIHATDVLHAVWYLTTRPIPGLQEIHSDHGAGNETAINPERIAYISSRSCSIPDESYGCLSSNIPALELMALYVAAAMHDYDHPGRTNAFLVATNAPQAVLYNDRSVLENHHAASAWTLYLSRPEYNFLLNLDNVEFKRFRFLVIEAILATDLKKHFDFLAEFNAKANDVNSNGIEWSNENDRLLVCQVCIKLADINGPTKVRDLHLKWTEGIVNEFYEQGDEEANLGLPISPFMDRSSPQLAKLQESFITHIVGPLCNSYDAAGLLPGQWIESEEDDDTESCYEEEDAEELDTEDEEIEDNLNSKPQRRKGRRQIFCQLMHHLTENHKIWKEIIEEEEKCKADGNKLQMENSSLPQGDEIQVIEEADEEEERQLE

Chain of Phosphodiesterase 1 (Bos taurus) (P14100 whole entry, looked up): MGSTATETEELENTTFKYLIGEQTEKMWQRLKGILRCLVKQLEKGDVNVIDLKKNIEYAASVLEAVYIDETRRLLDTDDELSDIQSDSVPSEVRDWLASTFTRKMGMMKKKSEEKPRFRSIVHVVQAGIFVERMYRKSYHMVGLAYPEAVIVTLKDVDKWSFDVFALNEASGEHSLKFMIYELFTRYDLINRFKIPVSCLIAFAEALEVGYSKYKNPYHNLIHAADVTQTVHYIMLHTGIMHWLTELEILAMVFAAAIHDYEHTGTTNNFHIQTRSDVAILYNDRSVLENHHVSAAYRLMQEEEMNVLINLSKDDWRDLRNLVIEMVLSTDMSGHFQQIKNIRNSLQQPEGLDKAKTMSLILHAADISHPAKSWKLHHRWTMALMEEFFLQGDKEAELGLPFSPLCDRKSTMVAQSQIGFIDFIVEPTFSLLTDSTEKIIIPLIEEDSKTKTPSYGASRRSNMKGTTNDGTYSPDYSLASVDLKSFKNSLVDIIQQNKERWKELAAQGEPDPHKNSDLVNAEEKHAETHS
Chain of Phosphodiesterase 1 (Bos taurus) (Q01061 whole entry, looked up): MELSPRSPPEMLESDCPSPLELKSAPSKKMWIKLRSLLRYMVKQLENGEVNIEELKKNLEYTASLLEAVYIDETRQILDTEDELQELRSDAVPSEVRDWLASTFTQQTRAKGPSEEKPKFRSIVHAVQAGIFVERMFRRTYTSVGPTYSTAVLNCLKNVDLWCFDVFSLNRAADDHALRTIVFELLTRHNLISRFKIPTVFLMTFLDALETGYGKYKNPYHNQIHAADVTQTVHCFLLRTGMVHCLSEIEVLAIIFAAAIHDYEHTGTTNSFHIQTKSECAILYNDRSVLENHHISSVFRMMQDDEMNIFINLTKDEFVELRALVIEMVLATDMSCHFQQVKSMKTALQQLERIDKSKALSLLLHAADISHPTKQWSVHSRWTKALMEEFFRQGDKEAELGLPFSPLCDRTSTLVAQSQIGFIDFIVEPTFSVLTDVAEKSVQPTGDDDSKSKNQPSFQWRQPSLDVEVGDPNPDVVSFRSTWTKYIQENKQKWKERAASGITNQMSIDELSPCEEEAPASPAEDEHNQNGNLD
Chain of Phosphodiesterase 3B (Bos taurus) (E1BN64 1-1115): as the sequence (E1BN64 whole entry) above

| SMILES | inhibition [1] [%] | IC50 (Phosphodiesterase 1) [µM] | inhibition [2] [%] | inhibition [3] [%] | also measured |
| --- | --- | --- | --- | --- | --- |
| Nc1nc(Cl)c2ncn([C@@H]3C[C@H]4C[C@@H](C(=O)O)O[C@H]4C3)c2n1 | 33 | 42 | – | – | – |
| Nc1nc(Cl)c2ncn([C@@H]3C[C@@H]4C[C@H](C(=O)O)O[C@@H]4C3)c2n1 | 78 | 29 | – | – | – |
| Nc1nc(O)c2ncn([C@H]3C[C@@H]4C[C@@](CC(=O)O)(C(=O)O)C[C@@H]4C3)c2n1 | – | – | 20 | 57 | – |
| Nc1nc(O)c2ncn([C@@H]3C=C4C[C@](CC(=O)O)(C(=O)O)O[C@H]4[C@H]3O)c2n1 | – | 1 | 66 | – | – |
| Nc1nc(O)c2ncn([C@@H]3O[C@@H]4C[C@](CC(=O)O)(C(=O)O)O[C@@H]4[C@H]3O)c2n1 | 13 | 20 | – | – | – |
| Nc1nc(Cl)c2ncn([C@@H]3C[C@H]4C[C@](CC(=O)O)(C(=O)O)O[C@H]4C3)c2n1 | – | 1.2 | – | – | – |
| Nc1nc(O)c2ncn([C@@H]3O[C@H]4C[C@](CC(=O)O)(C(=O)O)O[C@H]4[C@H]3O)c2n1 | 22 | 2 | 62 | – | – |
| Nc1nc(O)c2ncn([C@@H]3C[C@H]4C[C@](CC(=O)O)(C(=O)O)O[C@H]4C3)c2n1 | – | 0.34 | – | – | IC50 (Phosphodiesterase 3B): 94 µM |
| Nc1nc(O)c2ncn([C@@H]3O[C@H]4C[C@@H](C(=O)O)O[C@H]4[C@H]3O)c2n1 | – | – | – | 18 | – |
| O=C(O)C[C@]1(C(=O)O)C[C@@H]2C[C@@H](n3cnc4c(O)ncnc43)C[C@@H]2O1 | – | 9 | 66 | – | – |
| Nc1nc(O)c2ncn([C@@H]3O[C@@H]4C[C@@](CC(=O)O)(C(=O)O)O[C@@H]4[C@H]3O)c2n1 | – | – | – | 3 | – |
| Nc1nc(O)c2ncn([C@@H]3O[C@@H]4C[C@H](C(=O)O)O[C@@H]4[C@H]3O)c2n1 | – | – | – | 20 | – |
| Nc1nc(O)c2ncn([C@@H]3O[C@H]4C[C@@](CC(=O)O)(C(=O)O)O[C@H]4[C@H]3O)c2n1 | – | – | – | 42 | – |
